Measured values reported in PubChem BioAssay AID489030 (Sanford-Burnham Center for Chemical Genomics, 2010).
Values joined by “and” are separate entries in the source; they are usually repeats but may differ in a detail not shown here. Identical values can stand only once. Hit rate of the full screen: of about 330,000 compounds, about 2,400 (0.73%) were called active. Rule for the calls: active = inhibition of at least 40% at 20 µM; inactive = the rest. Many of the other results were omitted from the sample, so actives are more common in it than they were.

target: Apoptotic protease-activating factor 1 (Homo sapiens) (UniProt O14727); assay: inhibitors of human Apaf-1 apoptosome, primary screen, biochemical, DEVD-Rh110 fluorescence, uHTS (AID 489030); conditions: reconstituted apoptosome caspase-3 activity, at 20 µM, hits give high values;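 note: plate controls were DMSO wells for no effect and DEVD-CHO caspase inhibitor wells for full effect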
Sequence (O14727 whole entry, looked up): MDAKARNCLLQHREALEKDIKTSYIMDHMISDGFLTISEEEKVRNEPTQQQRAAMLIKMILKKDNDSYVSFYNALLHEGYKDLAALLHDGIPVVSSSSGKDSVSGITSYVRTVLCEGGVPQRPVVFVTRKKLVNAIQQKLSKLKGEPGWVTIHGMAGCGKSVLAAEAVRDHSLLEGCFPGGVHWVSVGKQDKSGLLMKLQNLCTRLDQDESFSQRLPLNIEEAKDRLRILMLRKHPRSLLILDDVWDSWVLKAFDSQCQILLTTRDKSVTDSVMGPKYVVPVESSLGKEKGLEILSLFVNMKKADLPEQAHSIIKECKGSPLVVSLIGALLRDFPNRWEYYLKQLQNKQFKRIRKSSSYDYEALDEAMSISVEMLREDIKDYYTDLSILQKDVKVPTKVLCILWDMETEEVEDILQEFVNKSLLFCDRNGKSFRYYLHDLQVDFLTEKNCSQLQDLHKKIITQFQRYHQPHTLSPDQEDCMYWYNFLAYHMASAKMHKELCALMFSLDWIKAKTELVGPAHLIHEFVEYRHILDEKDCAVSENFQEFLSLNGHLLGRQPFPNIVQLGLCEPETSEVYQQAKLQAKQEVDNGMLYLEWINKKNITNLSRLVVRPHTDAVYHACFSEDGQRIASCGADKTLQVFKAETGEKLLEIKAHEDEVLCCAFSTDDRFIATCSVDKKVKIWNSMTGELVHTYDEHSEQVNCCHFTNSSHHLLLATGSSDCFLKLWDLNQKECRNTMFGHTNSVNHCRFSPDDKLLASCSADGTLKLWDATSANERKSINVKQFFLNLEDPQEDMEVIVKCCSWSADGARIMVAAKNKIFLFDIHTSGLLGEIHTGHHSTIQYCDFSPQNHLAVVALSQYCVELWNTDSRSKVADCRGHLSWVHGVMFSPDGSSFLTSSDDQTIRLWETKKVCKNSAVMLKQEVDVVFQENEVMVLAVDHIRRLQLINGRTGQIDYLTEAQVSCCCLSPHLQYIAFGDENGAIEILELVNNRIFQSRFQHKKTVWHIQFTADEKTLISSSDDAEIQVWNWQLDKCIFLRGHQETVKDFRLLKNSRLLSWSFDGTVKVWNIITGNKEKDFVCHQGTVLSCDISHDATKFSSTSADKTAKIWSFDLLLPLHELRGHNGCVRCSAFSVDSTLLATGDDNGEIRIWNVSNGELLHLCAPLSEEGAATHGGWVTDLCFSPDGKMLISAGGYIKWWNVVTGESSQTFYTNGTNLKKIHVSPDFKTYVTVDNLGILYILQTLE
Summary of the method: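 Material: biochemical Apaf-1 apoptosome reconstitution. Medium: Hepes buffer, pH 7.5. Also added: cytochrome c activation, bis-DEVD rhodamine 110 substrate. Timing: 30 min compound preincubation, 50 min activation, room temperature. Measured by: rhodamine 110 fluorescence at Ex 480/Em 540 nm.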

SMILES	inhibition
Cc1cccc(OCCNC(=O)CSc2ccc(C(F)(F)F)cc2[N+](=O)[O-])c1	15.2% (inactive)
Cc1nc(N)[nH]c(=O)c1Oc1cccc(C(F)(F)F)c1	-9.16% (inactive)
NC(N)=NCCCc1cn(CC(=O)N2CCNCC2)nn1	40.2% (active)
Nc1nc(NCC(=O)O)nc(N2CCCCCC2)c1[N+](=O)[O-]	-0.54% (inactive)
COC(=O)CN1C(C)=Nc2ccc(Br)cc2C1c1ccccc1 (stereo not given)	4.57% (inactive)
CCOC(=O)CCC(=O)OCC(=O)NC(C)C1CC2CCC1C2 (stereo not given)	3.06% (inactive)
COc1cc(/C=N/NC(=O)c2ccoc2C)ccc1OCCN1CCCCC1	10.2% (inactive)
COc1ccc(-n2nc(C(=O)Nc3cc(OC)c(OC)c(OC)c3)c3ccccc3c2=O)c(OC)c1	28.5% (inactive)
CCC(=O)Nc1ccc(Nc2nc(Cl)nc(Nc3ccc(NC(=O)CC)cc3)n2)cc1	-8.45% (inactive)
O=C(N/N=C\c1cc(Br)c(Br)o1)C1COc2ccccc2O1 (stereo not given)	6.95% (inactive)
COCCc1nn2c(=O)cc(COC(=O)c3cc(OC)c(OC)c(OC)c3)nc2s1	-4.08% (inactive)
CN(C)S(=O)(=O)c1ccc2oc(SCC(=O)Nc3ccccc3F)nc2c1	61.1% (active)
CN(C)/C(CN1CCCCC1)=C1\N=C(c2ccccc2)OC1=O	-0.998% (inactive)
CCCCNC(=O)C(C)N(CCN(C)C)C(=O)CCCCCN1C(=O)NC(c2ccc(Cl)cc2)C(C(=O)OCc2ccccc2)=C1C (stereo not given)	67.1% (active)
CCCNC(=O)Nc1ccccc1C(=O)Nc1ccc(OC)cc1	11.1% (inactive)
CCN(C(=O)C1CCCN(c2nc(-c3ccc(OC)cc3)no2)C1)c1ccc(OC)cc1 (stereo not given)	12.2% (inactive)
CCc1ccc(CNC(=O)C2CCN(c3nnc(C)c4c(C)n(-c5ccc(C)cc5)nc34)CC2)cc1	42.3% (active)
Cn1cncc1C#Cc1c(-c2ccsc2)sc2ccccc12	33.5% (inactive)
CC(=O)N(C1=C(Cl)C(=O)c2ccccc2C1=O)c1ccc(C(=O)O)cc1	89% (active)
Cn1c(SCC(=O)C(C)(C)C)nnc1-c1ccccn1	-10.6% (inactive)
CCCN=C1N(C)C[C@@H]2[C@@H]3C(=O)N(Cc4ccccc4)C(=O)[C@@H]3[C@](C)(C(=O)OC)N12	11.4% (inactive)
CCOC(=O)c1ccc2c(c1)nc(SCC(=O)NC(C)C)n2CC	-14.5% (inactive)
CC1CCN(C(=O)COC(=O)c2cc(S(=O)(=O)N3CCOCC3)ccc2Cl)CC1	3.82% (inactive)
c1ccc(CSc2nnc(-c3ccco3)c(-c3ccco3)n2)cc1	49.6% (active)

SMILES	inhibition
CCOC(=O)c1ccc(NC(=O)Cn2cnc3cc(C)c(C)cc32)cc1	-0.083% (inactive)
CCN1C[C@@H]2[C@@H]3C(=O)N(Cc4ccccc4)C(=O)[C@@H]3[C@](Cc3ccccc3)(C(=O)OC)N2C1=NC1CCCCC1	41.2% (active)
Cc1noc(C)c1S(=O)(=O)N(C)C[C@H]1Oc2ccc(NC(=O)C3CCCCC3)cc2C(=O)N([C@H](C)CO)C[C@@H]1C	1.34% (inactive)
CCc1cc(C(=O)OC)c(NC(=O)CC2Sc3ccc(C(F)(F)F)cc3NC2=O)s1 (stereo not given)	22.8% (inactive)
CCCC[C@@H]1CN=C(N)N1CCc1cc(C(F)(F)F)cc(C(F)(F)F)c1	52.3% (active)
CCN1C(=O)N[C@@H](CCc2ccccc2)C(C(=O)OC)=C1C	17.6% (inactive)
CN(Cc1ccccc1)C(=O)c1ccc(NC2=NC3CS(=O)(=O)CC3S2)cc1 (stereo not given)	-0.97% (inactive)
CCOc1cc(CNCCN(C)C)c(Cl)cc1OCC(=O)NCCc1ccccc1	13.1% (inactive)
COc1ccccc1C(=O)N1C(CC(=O)Nc2ccccc2C)C(=O)NC2CCCCC21 (stereo not given)	-7.88% (inactive)
CN(C)/C=C(\C#N)C(=O)c1cccnc1Oc1ccc(F)cc1F	-17.9% (inactive)
CC[C@]1(C(=O)OC)[C@H]2C(=O)N(Cc3ccccc3)C(=O)[C@H]2[C@H]2CN=C(SCc3ccccc3)N21	25.2% (inactive)
CCCCN1C(=S)NC[C@@H]1C(C)CC (stereo not given in full)	1.66% (inactive)
Cc1ccc(-c2ccc(/C=N/NC(=O)CN3CCOCC3)o2)cc1[N+](=O)[O-]	73.9% (active)
O=C1NC(c2ccc(-c3ccccc3[N+](=O)[O-])o2)C(C(=O)c2ccc(Cl)cc2)C(O)(C(F)(F)F)N1 (stereo not given)	36.8% (inactive)
O=C1Nc2ccc([N+](=O)[O-])cc2C1=Nc1cccc(CO)c1	41.2% (active)
CC(C)CNC(=O)/C=C/C(=O)O	-2.85% (inactive)
ON=C1/C(=N\O)CC2(C/C1=N/O)OCCO2	-16% (inactive)
CC(=O)c1ccc(S(=O)(=O)Nc2ccc(C(=O)NCC(c3ccccc3)N(C)C)cc2)cc1 (stereo not given)	-18.1% (inactive)
COc1ccc(C(CNC(=O)c2cc3c(s2)CCCC3)N2CCOCC2)cc1 (stereo not given)	33.5% (inactive)
CCN(CC(=O)NCc1cccs1)C(=O)c1ccc(OC)c(S(=O)(=O)N2CCOCC2)c1	5.14% (inactive)
CCOc1ccc(N=C2NC(=O)S/C2=C\c2ccc(O)cc2)cc1	-72% (inactive)
CCOC(=O)C1Sc2[nH]c(=O)sc2C(c2ccc(Cl)cc2)C1C(=O)OCC (stereo not given)	2.05% (inactive)
CC(C)=CC(=O)Nc1nnc(-c2ccc(F)cc2)s1	0.969% (inactive)
C#CCOCCOCCOCCNc1nc(N2CCN(C(=O)C([C@@H](C)O)n3cc([C@@H](N)CCCCN)nn3)CC2)nc(N2CCN(C(=O)[C@H](CCCCN)n3cc(CN)nn3)CC2)n1 (stereo not given in full)	42.2% (active)

SMILES	inhibition
Cc1ccsc1/C=N/n1c(=S)[nH]nc(C)c1=O	2.31% (inactive)
O=C(NCc1ccccc1Cl)C1CCN(c2ncnc3c2nc2n3CCCCC2)CC1	-6.54% (inactive)
C#CCOCCOCCOCCNc1nc(N2CCN(C(=O)[C@H](CCCCN)n3cc([C@@H](N)C(C)CC)nn3)CC2)nc(N2CCN(C(=O)[C@H](Cc3ccc(O)cc3)n3cc([C@@H](N)C(C)CC)nn3)CC2)n1 (stereo not given in full)	-9.37% (inactive)
CCOc1ccc2[nH]c(=O)c(C(c3nnnn3CCOC)N3CCOCC3)cc2c1 (stereo not given)	-3.2% (inactive)
CCc1ccc(/C=N/NC(=O)c2nnn(-c3nonc3N)c2CN2CCc3ccccc32)cc1	8.04% (inactive)
O=C(COc1ccccc1[N+](=O)[O-])N/N=C/c1ccc[nH]1	-17.6% (inactive)
CCn1cc(CN2CCC(C(=O)Nc3cccc(-c4cccc(Cl)c4)c3)CC2)c(C)n1	40.5% (active)
CC(=O)Nc1ccc(Nc2cc(C)nc(Nc3ccc(NC(C)=O)cc3)n2)cc1	46.2% (active)
CCN(CC)CCn1c(N)c(S(=O)(=O)c2ccccc2)c2nc3ccccc3nc21	12% (inactive)
C=CCn1c(P(C)(=O)O)nc2ccccc21	5.81% (inactive) and -0.524% (inactive)
COc1ccc2nc(N3CCN(C(=O)c4ccc([N+](=O)[O-])o4)CC3)sc2c1	4.35% (inactive)
Cc1ccc(S(=O)(=O)N2CCN(C(=O)c3ccccc3-c3nc4ccccc4s3)CC2)c(C)c1	40.3% (active)
COc1ccc(/C=C2/C(=O)OCc3cc(OC)c(OC)cc32)c(OC)c1	6.28% (inactive)
Oc1c(C=Nc2cccc3nsnc23)ccc2ccccc12	95.8% (active)
O=c1cc(CN2CCN(S(=O)(=O)/C=C/c3ccccc3)CC2)c2ccc(O)cc2o1	21.6% (inactive)
COc1ccc(NC(=O)CCNS(=O)(=O)c2ccc3c(c2)c(=O)n(C)c(=O)n3C)cc1OC	-6.12% (inactive)
CCCCN1C(N)=NC[C@@H]1Cc1ccccc1	13.2% (inactive)
COc1ccc(CCN2CC(C(=O)NCCN3CCNC3=O)CCC2=O)cc1 (stereo not given)	0.96% (inactive)
Cc1cc(N=Nc2ccc3ccccc3c2)ccc1O	4.6% (inactive)
COC(=O)c1ccccc1NC(=O)CN(Cc1ccc(Cl)cc1)S(C)(=O)=O	-4.4% (inactive)
COc1ccc(-c2nc3cc(C)ccn3c2NC2CCCCC2)cc1SC1CCCCC1	48.4% (active)
Cc1cccc(OCC(=O)NC2CC(C)(C)NC(C)(C)C2)c1	0.115% (inactive)
COc1ccc(C(CNC(=O)c2ccc(NS(=O)(=O)c3ccc(F)c(C)c3)cc2)N(C)C)cc1 (stereo not given)	26% (inactive)
CCN(CC)S(=O)(=O)c1cc([N+](=O)[O-])ccc1NNC(=O)Nc1ccccc1	7.25% (inactive)

SMILES	inhibition
COc1ccc(-c2sc3ccccc3c2-c2ccc(OCCN3CCOCC3)cc2)cc1	15.7% (inactive)
Clc1ccc(C2=CSC3=Nc4cccc5cccc(c45)N23)cc1	90% (active)
CC1=C(C(=O)OCc2ccccc2)C(c2ccc(C(F)(F)F)cc2)NC(=O)N1CCCCCC(=O)O (stereo not given)	19.6% (inactive)
COc1ccc(-c2nc3cnccn3c2NC2CCCCC2)cc1-c1cccc(Cl)c1	36.9% (inactive)
COc1ccc(S(=O)(=O)N(C)C[C@@H]2Oc3ccc(NS(=O)(=O)c4cn(C)cn4)cc3C(=O)N([C@@H](C)CO)C[C@@H]2C)cc1	5.38% (inactive)
C[C@@H](C(=O)N1CCNCC1)n1cc(CCC(=O)O)nn1	5.94% (inactive)
CC1COc2ccccc2N1S(=O)(=O)c1ccccc1 (stereo not given)	11.7% (inactive)
O=C(Nc1cccnc1Cl)c1cc(-c2cccc(Cl)c2)on1	3.02% (inactive)
CCOc1ccc(NCCC(=O)c2ccc3c(c2)OCO3)cc1	4.39% (inactive)
CCOC(=O)N1CCC(NC(=O)CCc2ccccc2)CC1	-3.62% (inactive)
O=C(COC(=O)C1(c2ccc(F)cc2)CCCC1)N1CCNC1=O	-3.12% (inactive)
COc1cc(C2C(C(=O)c3cccs3)=C(O)C(=O)N2CCN2CCOCC2)ccc1OCCC(C)C (stereo not given)	6.88% (inactive)
CC(C)N(Cc1ccccc1)C(=O)COC(=O)c1ccccc1SCC(=O)N1CCCC1	1.56% (inactive)
COc1cc(OC)cc(C(=O)OCC(=O)Nc2sccc2C(N)=O)c1	-0.564% (inactive)
CCOC(=O)N1CCN(C(=O)COCc2cc(-c3ccc4c(c3)OCO4)on2)CC1	15.6% (inactive)
COc1cc2ccccc2cc1C(=O)N1CCOCC1	-7.91% (inactive)
COc1ccccc1C1C(C#N)=C(N)Oc2c1c(-c1ccccc1)nn2-c1ccccc1 (stereo not given)	42.2% (active)
Cc1ccc(S(=O)(=O)c2c(N)n(C)c3nc4ccccc4nc23)cc1	-405% (inactive)
O=C(c1ccccc1)c1cccn1CC(=O)N1CCN(c2ccc(F)cc2)CC1	5.66% (inactive)
Cc1ccc(N=C2NC(=O)/C(=C/C=C/c3ccco3)S2)cc1C	61.8% (active)
CCN1C(=NCC(C)C)N[C@@H](CCc2ccccc2)[C@H](C(=O)NCC(C)C)[C@H]1C	4.1% (inactive)
CCC(C)(C)c1ccc(OCC(=O)N(C)C)c(C(C)(C)CC)c1	56.5% (active)
Cc1cc(=O)cc(C)[nH]1	-15% (inactive)
